Experiment [1] addresses T1, Rho-associated protein kinase 2 (Homo sapiens, UniProt O75116). Description: Inhibition of ROCK2 (unknown origin) using C-terminus recombinant MBS (654-880 residues) as substrate incubated for 30 mins in presence of ATP by ELISA. A digest of the protocol:
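Compounds with significant single-point inhibition were run in full concentration–response in the ROCK II ELISA kit. Kinase step at 30 °C for 30 min, then wash. Anti-AF20 HRP antibody applied for 30 min at room temperature, followed by TMB colour development read at OD 450 nm. IC50 calculated by nonlinear regression of inhibition rates.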
Target sequence in this assay (O75116 whole entry, the tested form may be a part): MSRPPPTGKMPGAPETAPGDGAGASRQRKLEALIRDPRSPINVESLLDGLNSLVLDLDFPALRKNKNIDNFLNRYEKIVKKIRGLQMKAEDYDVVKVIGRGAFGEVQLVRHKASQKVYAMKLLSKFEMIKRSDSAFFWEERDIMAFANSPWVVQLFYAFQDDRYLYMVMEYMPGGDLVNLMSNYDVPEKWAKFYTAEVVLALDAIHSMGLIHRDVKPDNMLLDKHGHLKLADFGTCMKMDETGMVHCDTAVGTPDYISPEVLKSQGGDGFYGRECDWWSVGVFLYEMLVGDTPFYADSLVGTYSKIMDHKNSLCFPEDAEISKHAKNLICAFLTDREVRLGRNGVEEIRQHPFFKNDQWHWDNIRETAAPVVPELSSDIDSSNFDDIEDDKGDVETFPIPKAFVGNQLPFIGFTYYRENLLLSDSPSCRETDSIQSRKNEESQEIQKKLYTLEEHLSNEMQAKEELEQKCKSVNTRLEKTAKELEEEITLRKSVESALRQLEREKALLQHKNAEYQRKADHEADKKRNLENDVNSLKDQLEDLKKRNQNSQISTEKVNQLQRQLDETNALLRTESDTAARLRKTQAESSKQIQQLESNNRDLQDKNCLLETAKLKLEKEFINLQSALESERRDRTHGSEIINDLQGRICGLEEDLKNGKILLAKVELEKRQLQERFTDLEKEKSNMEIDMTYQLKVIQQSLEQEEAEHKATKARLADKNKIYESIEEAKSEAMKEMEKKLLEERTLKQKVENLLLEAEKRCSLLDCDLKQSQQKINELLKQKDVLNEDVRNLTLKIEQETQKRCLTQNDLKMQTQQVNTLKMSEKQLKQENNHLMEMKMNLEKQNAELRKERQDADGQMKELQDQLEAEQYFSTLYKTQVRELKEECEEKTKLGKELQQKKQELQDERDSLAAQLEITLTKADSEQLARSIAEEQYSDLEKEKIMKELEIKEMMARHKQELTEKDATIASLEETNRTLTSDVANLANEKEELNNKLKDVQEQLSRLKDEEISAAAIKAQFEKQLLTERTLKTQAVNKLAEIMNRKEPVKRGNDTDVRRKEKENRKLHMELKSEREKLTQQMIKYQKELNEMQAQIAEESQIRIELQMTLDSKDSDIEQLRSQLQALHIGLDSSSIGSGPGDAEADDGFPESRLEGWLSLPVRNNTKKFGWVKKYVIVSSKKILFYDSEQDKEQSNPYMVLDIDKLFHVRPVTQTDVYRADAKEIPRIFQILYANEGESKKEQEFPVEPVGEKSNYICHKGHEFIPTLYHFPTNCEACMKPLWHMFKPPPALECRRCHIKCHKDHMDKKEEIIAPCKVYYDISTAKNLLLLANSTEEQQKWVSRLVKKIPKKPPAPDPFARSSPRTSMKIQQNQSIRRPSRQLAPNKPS

Experiment [2] deals with T1, Rho-associated protein kinase 2. Description: Inhibition of ROCK2 (unknown origin) using C-terminus recombinant MBS (654-880 residues) as substrate at 10 uM incubated for 30 mins in presence of ATP by ELISA relative to control. A digest of the protocol: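 ROCK II activity ELISA kit; compounds screened at 10 µM for percent inhibition. Kinase reaction incubated at 30 °C for 30 min, then washed. Horseradish peroxidase-conjugated anti-AF20 antibody added for 30 min at room temperature. TMB substrate developed and absorbance read at 450 nm. Inhibition rate derived from OD450.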
Target sequence in this assay (O75116 whole entry, looked up, the tested form may be a part): as the sequence (O75116 whole entry, the tested form may be a part) above

As to `CN(C)Cc1sc(NC(=O)C2COc3ccccc3O2)nc1-c1cccnc1` (stereo not drawn), the half-maximal inhibitory concentration (IC50) in experiment [1] was 4960 nM. Further, the inhibition in experiment [2] is 58.1%. Turning to `O=C(Nc1nc(-c2cccnc2)c(CN2CCOCC2)s1)c1cccnc1`, in experiment [2], the inhibition is 41.1%. The same measure, in the same setting: to `CN(C)C(=O)Cc1sc(NC(=O)c2ccncc2)nc1-c1ccncc1` belongs 38.1%. Take `CN(C)CCc1sc(NC(=O)C2COc3ccccc3O2)nc1-c1ccncc1` (stereo not drawn): the concentration for half-maximal inhibition (IC50) in experiment [1] was 90 nM. Moreover, the inhibition in experiment [2] is 78.5%. Turning to `CN(C)Cc1sc(NC(=O)c2cccnc2)nc1-c1cccnc1`, in experiment [2], the inhibition was 33.9%. As for `O=C(Nc1nc(-c2ccncc2)c(CN2CCOCC2)s1)c1ccncc1`, in experiment [2], the inhibition turned out to be 58.1%. Still for that read-out and setting: in the case of `CN(C)CCc1sc(NC(=O)c2ccncc2)nc1-c1ccncc1` it was 48.8%. Still for that read-out and setting: in the case of `CC(C)N(C)c1sc(NC(=O)c2ccncc2)nc1-c1ccncc1` it was 32.1%. Same read-out and setting: in the case of `CC(C)N(C)Cc1sc(NC(=O)c2cccnc2)nc1-c1cccnc1` it was 38.1%. For `CN(C)C(=O)Cc1sc(NC(=O)C2COc3ccccc3O2)nc1-c1ccncc1` (stereo not drawn), in experiment [1], the IC50 is 8830 nM. In experiment [2], the inhibition was 56.9%. The corresponding values for `O=C(Nc1nc(-c2cccnc2)c(CN2CCOCC2)s1)C1COc2ccccc2O1` (stereo not drawn) are 1730 nM and 63.8%. Consider `O=C(Nc1nc(-c2ccncc2)cs1)C1COc2ccccc2O1` (stereo not drawn), for which the inhibition in experiment [2] came to 91.3%. The same measure, in the same setting: to `CN1CCN(Cc2sc(NC(=O)c3cccnc3)nc2-c2cccnc2)CC1` belongs 32.1%. For the molecule `O=C(Nc1nc(-c2ccncc2)c(N2CCOCC2)s1)C1COc2ccccc2O1` (stereo not drawn), the half-inhibitory concentration (IC50) in experiment [1] came to 130 nM. The inhibition in experiment [2] was 76.3%. For the molecule `CN(C)Cc1sc(NC(=O)c2ccncc2)nc1-c1cccnc1`, the inhibition in experiment [2] worked out at 35.3%.

For `O=C(Nc1nc(-c2cccnc2)c(CN2CCCCC2)s1)c1cccnc1`, in experiment [2], the inhibition was determined as 28.5%. The same measure, in the same setting: in the case of `O=C(Nc1nc(-c2ccncc2)c(CN2CCCCC2)s1)c1ccncc1` it was 48.2%; in that of `O=C(Nc1nc(-c2ccncc2)c(CN2CCOCC2)s1)C1COc2ccccc2O1` (stereo not drawn), 87.4%. Same read-out and setting: in the case of `O=C(Nc1nc(-c2cccnc2)c(CN2CCOCC2)s1)c1ccncc1` it was 51.1%; in that of `O=C(Nc1nc(-c2ccncc2)c(CN2CCOCC2)s1)c1cccnc1`, 52.2%; in that of `O=C(Nc1nc(-c2cccnc2)c(CN2CCCC2)s1)C1COc2ccccc2O1` (stereo not drawn), 61.3%. As to `O=C(Nc1nc(-c2ccncc2)c(CN2CCCC2)s1)c1ccncc1`, in experiment [2], the inhibition was determined as 47.6%.

Consider `CN1CCN(c2sc(NC(=O)c3ccncc3)nc2-c2ccncc2)CC1`, for which, in experiment [2], the inhibition amounted to 34.3%.

Values taken from ChEMBL document CHEMBL4725404, “Design, synthesis and biological evaluation of 4-aryl-5-aminoalkyl-thiazole-2-amines derivatives as ROCK II inhibitors” (Bioorg Med Chem, 2020).
